Assays:
Mus musculus [1] = test: Neurotoxicity in C57BL/6J mouse assessed as increase of striatal GFAP level at 12.5 mg/kg, sc after 72 hrs by ELISA; assay type: toxicity, organism-based; parameters: dose 12.5 mg/kg, route subcutaneous; conditions: in vivo
Outline: (§1)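 Female C57BL/6J mice aged 3–4 months, single sc dose, 0.9% saline vehicle, killed 72 h post-dose. Striatum homogenised in hot 1% SDS. GFAP or TH measured by detergent-based sandwich ELISA.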

Mus musculus [2] = test: Neurotoxicity in C57BL/6J mouse assessed as reduction of striatal tyrosine hydroxylase level at 12.5 mg/kg, sc after 72 hrs by ELISA; assay type: toxicity, organism-based; parameters: dose 12.5 mg/kg, route subcutaneous; conditions: in vivo; outline: as §1
[3] = target: T1, Amine oxidase [flavin-containing] A (Homo sapiens, UniProt P21397); test: Inhibition of human recombinant MAOA expressed in insect cells assessed as oxidation of kynuramine substrate at 50 uM measured after additional enzyme added after 120 mins incubation; conditions: 2 h
T1 sequence (P21397 whole entry): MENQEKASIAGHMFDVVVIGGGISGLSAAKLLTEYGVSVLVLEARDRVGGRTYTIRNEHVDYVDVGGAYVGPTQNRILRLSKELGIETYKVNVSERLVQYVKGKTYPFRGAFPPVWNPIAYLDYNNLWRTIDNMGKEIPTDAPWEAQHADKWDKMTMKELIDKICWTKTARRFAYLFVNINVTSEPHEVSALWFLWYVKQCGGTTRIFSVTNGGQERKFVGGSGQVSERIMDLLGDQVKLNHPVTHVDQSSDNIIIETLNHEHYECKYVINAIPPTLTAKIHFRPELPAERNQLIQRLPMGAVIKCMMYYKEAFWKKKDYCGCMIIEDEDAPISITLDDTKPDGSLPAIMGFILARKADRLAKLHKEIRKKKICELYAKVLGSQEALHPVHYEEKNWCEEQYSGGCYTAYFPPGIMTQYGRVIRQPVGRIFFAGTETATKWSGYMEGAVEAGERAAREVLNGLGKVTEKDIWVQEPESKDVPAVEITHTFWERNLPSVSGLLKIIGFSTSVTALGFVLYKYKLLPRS
Outline: (§2)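 Recombinant human MAO-A incubated with kynuramine, with or without inhibitor. Product formation followed over time. A second equivalent of substrate (150 µM kynuramine) added at 90 min and fresh enzyme added at 120 min.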

[4] = target: T1, Amine oxidase [flavin-containing] A; test: Inhibition of human recombinant MAOA expressed in insect cells assessed as oxidation of kynuramine substrate at 50 uM measured after additional substrate added after 90 mins incubation; conditions: 1.5 h; outline: as §2

CN1CC=C(c2ccccc2)CC1
Activity (Mus musculus [1]): Toxic
Activity (Mus musculus [2]): Toxic
inhibition (INH) [3]: Active
inhibition (INH) [4]: Active
